Experimental findings from ChEMBL document CHEMBL1121797, “Studies on chiral interactions of 1-(2,5-dimethoxy-4-methylphenyl)-2-aminopropane and the corresponding N-hydroxy metabolites with cytochrome P-450” (J Med Chem, 1981) are described below.

Data set [1] in a line: Initial rates of formation of metabolic intermediate Cytochrome P-450 at compound concentration of 30 uM. Type of data set: ADME. In a few lines:
(§1)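 Rabbit liver microsomes at 2 mg protein/mL with 0.1 mM EDTA, 37 °C, substrate 30 μM. Complex formation started with 0.4 mM NADPH and followed by dual-wavelength absorbance, 457 vs 500 nm. Initial rate is the initial slope, ΔA×10^4 per nmol P-450 per min. Extent is the plateau absorbance. Lag is the time from NADPH addition to first 457-nm chromophore. Triplicate or single runs.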

Data set [2] in a line: Initial rates of formation of metabolic intermediate Cytochrome P-450 at compound concentration of 7.5-180 uM. Format: ADME. In a few lines:
(§2)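 Rabbit liver microsomes at 2 mg protein/mL with 0.1 mM EDTA, 37 °C, NADPH-dependent. Substrate tested at several concentrations. ΔA457–500 nm followed against time. Rate is the initial slope per nmol P-450 per min; extent is the plateau absorbance. Runs disturbed by a transient 450-nm species were discarded.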

Data set [3] in a line: Extent rates of formation of metabolic intermediate Cytochrome P-450 at compound concentration of 30 uM. Type of data set: ADME. In a few lines:
as §1

Data set [4] is described as follows: Extent rates of formation of metabolic intermediate Cytochrome P-450 at compound concentration of 7.5-180 uM. Format: ADME. In a few lines: as §2
The target of data set [5] is T1, Cytochrome P450 2C19 (Homo sapiens, UniProt P33261). Description: Apparent binding affinity of compound (10.8-60.0 uM) in Cytochrome P450 binding. Format: ADME, Oryctolagus cuniculus. The following applies: read-out: Ks.
Data set [6] can be described thus: Lag time between the addition of compound (30 uM) and the first appearance of chromophore. Format: ADME. In a few lines: as §1
Data set [7] can be described thus: Initial rates of formation of metabolic intermediate Cytochrome P-450 at compound concentration of 7.5-120 uM. Format: ADME. In a few lines:
as §2

Data set [8] can be described thus: Initial rates of formation of metabolic intermediate Cytochrome P-450 with compound concentration of 150 uM. Type of data set: ADME. In a few lines:
(§3)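 Cross-inhibition in NADPH-supplemented rabbit liver microsomes at 37 °C. Preincubation with amine at 30, 150 or 300 μM while 457-nm complex formation was monitored. Once it plateaued (6–8 min), racemic hydroxylamine was added at 300 μM. Initial rate and plateau extent were read from ΔA457–500 nm vs time, per nmol P-450.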

Data set [9] can be described thus: Initial rates of formation of metabolic intermediate Cytochrome P-450 with compound concentration of 30 uM. Type of data set: ADME. In a few lines: as §3
Data set [10] in a line: Initial rates of formation of metabolic intermediate Cytochrome P-450 with compound concentration of 300 uM. Type of data set: ADME. In a few lines: as §3
The target in data set [11] is T1, Cytochrome P450 2C19. Nature of the data set: Apparent binding affinity constant of compound (1.8-60.0) for Cytochrome P450. Format: ADME, Oryctolagus cuniculus. The following applies: read-out: Ks.
A short description of data set [12]: Extent rates of formation of metabolic intermediate Cytochrome P-450 at compound concentration of 7.5-120 uM. Format: ADME. In a few lines:
as §2

T1 sequence (P33261 whole entry): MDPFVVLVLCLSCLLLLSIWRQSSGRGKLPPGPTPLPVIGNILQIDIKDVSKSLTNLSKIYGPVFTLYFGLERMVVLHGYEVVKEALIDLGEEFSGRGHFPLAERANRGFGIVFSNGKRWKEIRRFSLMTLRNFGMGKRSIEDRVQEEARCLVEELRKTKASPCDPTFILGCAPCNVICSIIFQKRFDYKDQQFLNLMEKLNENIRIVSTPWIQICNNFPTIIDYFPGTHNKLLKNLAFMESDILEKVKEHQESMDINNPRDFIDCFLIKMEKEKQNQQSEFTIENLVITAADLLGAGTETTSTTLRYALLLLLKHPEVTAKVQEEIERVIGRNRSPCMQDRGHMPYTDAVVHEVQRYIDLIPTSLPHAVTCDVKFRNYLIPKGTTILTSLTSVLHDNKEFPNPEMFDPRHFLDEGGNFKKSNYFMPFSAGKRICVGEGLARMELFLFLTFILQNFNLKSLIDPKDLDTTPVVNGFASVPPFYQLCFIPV

`COc1cc(C[C@@H](C)NO)c(OC)cc1C`: the Rate was 182 in data set [1], 30 in data set [2], 124 in data set [3] and 23 in data set [4]. In addition, the Kd at Cytochrome P450 2C19 [5] was 22 µM. This compound returned a Lag time in [6] of 0 s.

Turning to `COc1cc(C[C@H](C)N)c(OC)cc1C`, the Rate in data set [1] worked out at 3.1; in data set [7], 0; in [8], 1.5; in data set [9], 1.7; in data set [10], 1.1. Further, the Extent in data set [3] is listed as 29; in data set [12], 0. Moreover, the Kd at Cytochrome P450 2C19 [11] turned out to be 6 µM. Besides, the Lag time in data set [6] came to 136 s.
